Screening results: PubChem BioAssay, several laboratories
Rows were chosen to be rich in hits. Some 2.6% of all compounds tested hit in one or more screens of this group.
SENP6 inh: inhibitors of human SENP6 protease; Q9GZR1; Recombinant SENP6 catalytic domain, aminoluciferin luminescence; inhibition, % at 10 µM; hit rate 1.8% among 330,000; AID 2599;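 active means inhibition above about 50% at the single tested dose, limit read from the data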;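 further: plate controls were DMSO wells with enzyme for no effect and DMSO wells lacking enzyme for full effect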
Target sequence (Q9GZR1 628-1112 limits assumed): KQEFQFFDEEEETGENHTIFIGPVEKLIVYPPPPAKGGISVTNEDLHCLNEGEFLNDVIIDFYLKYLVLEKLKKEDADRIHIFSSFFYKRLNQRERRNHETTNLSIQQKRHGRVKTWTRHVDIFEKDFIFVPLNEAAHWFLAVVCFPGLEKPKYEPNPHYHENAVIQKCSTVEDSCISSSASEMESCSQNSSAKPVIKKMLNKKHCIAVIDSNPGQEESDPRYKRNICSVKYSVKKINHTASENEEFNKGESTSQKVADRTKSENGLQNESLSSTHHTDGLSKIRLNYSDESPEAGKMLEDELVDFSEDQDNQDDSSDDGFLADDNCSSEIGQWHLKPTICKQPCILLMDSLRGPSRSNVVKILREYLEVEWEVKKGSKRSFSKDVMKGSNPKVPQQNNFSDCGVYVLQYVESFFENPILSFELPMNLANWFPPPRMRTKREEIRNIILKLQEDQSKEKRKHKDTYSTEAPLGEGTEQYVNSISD
UCH37 DUB inh: human UCH37 deubiquitinating enzyme inhibition. Q9Y5K5. purified proteasome/UCH37, Ub-AMC cleavage fluorescence. inhibition, % (concentration not given with the values). hit rate 0.33% among 330,000;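 active means mean inhibition over replicate wells above about 20%, limit read from the data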;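 further: 0% = compound-free wells with enzyme and 100% = wells lacking proteasome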
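Material: Human UCH37 enzyme supplied as purified proteasome complex | Schedule: 30 min compound-proteasome preincubation then 25 min substrate reaction, room temperature | Detection: AMC fluorescence from Ub-AMC cleavage, excitation 355 nm, emission 460 nm | Benchmarks: Wells without proteasome as full block, compound-free enzyme plus substrate as uninhibited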
SENP8 block-1: inhibitors of human SENP8 protease | Q96LD8 | recombinant SENP8, Nedd8 substrate fluorescence | inhibition, % at 20 µM | hit rate 0.64% among 360,000 | AID 602440; in the data active means inhibition mostly above about 40%, no sharp cut-off; inactive means mostly below about 27%
SENP1 FRET inh: SENP1 (human) catalytic domain inhibition; hit rate 0.21% among 360,000; inhibition, % at 10 µM; recombinant SENP1 catalytic domain, CyPet-SUMO1-YPet FRET cleavage;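 active means inhibition at least 30% at 10 µM, raw YFP signal under a set limit, fluorescence ratio 0.5 to 1.5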;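 further: 0% = enzyme with DMSO and 100% = no enzyme wells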
Target sequence (Q9P0U3 419-644 limits assumed): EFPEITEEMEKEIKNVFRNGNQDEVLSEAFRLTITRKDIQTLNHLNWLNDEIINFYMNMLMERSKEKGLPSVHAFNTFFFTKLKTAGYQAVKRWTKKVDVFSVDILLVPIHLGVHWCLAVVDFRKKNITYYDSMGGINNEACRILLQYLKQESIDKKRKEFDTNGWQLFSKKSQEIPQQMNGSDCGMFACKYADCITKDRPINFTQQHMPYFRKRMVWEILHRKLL
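Test system: human SENP1 catalytic domain; medium: Tris pH 8 buffer plus EDTA, NaCl, BME, BSA, NP40, catalase; incubation: 50 min reaction at room temperature; technique: FRET, CFP and YFP emission; controls: no-enzyme low control and enzyme-plus-DMSO high control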
SENP8 block-2: inhibitors of human SENP8 protease; Q96LD8; purified SENP8, Z-RLRGG-aminoluciferin cleavage, luminescence; inhibition, % at 10 µM; hit rate 1.2% among 330,000; AID 2540; in the data active means inhibition above about 50%
SENP7 block: SENP7 protease inhibition | inhibition, % at 5 µM | hit rate 1.5% among 330,000 | recombinant SENP7, Z-RLRGG-aminoluciferin luminescence, 40 min | Q9BQF6 | AID 434973;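 active means inhibition above about 50% at the single test dose, limit read from the data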;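 further: plate controls were DMSO with enzyme for no effect and no enzyme buffer wells for full effect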
SENP8 conf: confirmation of human SENP8 protease inhibitors; shares compounds with SENP7 block; Recombinant SENP8, Z-RLRGG-aminoluciferin luminescence, 60 min; inhibition, % at 12.5 µM; hit rate 40% among 6,200; AID 488912;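 active means mean inhibition across replicates above about 50%, limit read from the data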
SENP6 conf: human SENP6 inhibition, confirmed; inhibition, % at 12.5 µM; recombinant SENP6, Z-RLRGG-aminoluciferin luminescence; shares compounds with SENP7 block; AID 488915; hit rate 58% among 6,200
SENP7 conf: confirmation of human SENP7 protease inhibitors | inhibition, % at 12.5 µM | shares compounds with SENP7 block | recombinant SENP7, Z-RLRGG-aminoluciferin luminescence, 40 min | AID 488917 | hit rate 69% among 6,200
Casp3 select: selectivity test for SENP inhibitors: human caspase-3 inhibition. shares compounds with SENP7 block. purified caspase-3, Z-DEVD-aminoluciferin luminescence, 60 min. inhibition, % at 12.5 µM. hit rate 60% among 6,200;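 active means mean inhibition above about 50%, limit read from the data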;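 further: plate controls were enzyme with DMSO for no effect and wells without caspase-3 for full effect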
Luc interf: luminescence interference (SENP counter-screen); shares compounds with SENP7 block; Pre-incubated SENP8/Z-RLRGG-aminoluciferin, luciferase luminescence interference; inhibition, % at 12.5 µM; hit rate 39% among 6,200; AID 488919;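 active means mean inhibition above about 50% when retested at one dose, limit read from the data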;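 further: plate controls were DMSO wells with completed reaction for no effect and substrate without enzyme for full effect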
* marks the source's active call; other numbers are inactive results; i = inactive; . = no result given; ! = a repeat was not active.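 How the source made its calls, unless noted: active means mean inhibition above about 50% in the one-dose retest (limit read from the data); inactive means the rest.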

SMILES | SENP6 inh | UCH37 DUB inh | SENP8 block-1 | SENP1 FRET inh | SENP8 block-2 | SENP7 block | SENP8 conf | SENP6 conf | SENP7 conf | Casp3 select | Luc interf
COc1ccc(CCn2nc(C)c([N+](=O)[O-])c2C)cc1 | 71* | 1 | 1 | 2 | 30 | 59* | 57* | 53* | 82* | 79* | 62*
COC(=O)c1ccc(NN=Nc2ccc(C)cc2)cc1 | 4 | 3 | 13 | 12 | -14 | -8 | . | . | . | . | .
Cc1cc(C)cc(NC2=C(N)C(=O)c3ccccc3C2=O)c1 | 70* | 4 | 48* | -4 | 29 | 11 | -3 | 6 | 2 | 5 | -6
Cc1cccc(C(=O)O/N=C2\CCCc3ccccc32)c1 | 92* | . | 4 | 1 | 65* | 90* | 43 | 88* | 98* | 78* | 64*
O=C(C[n+]1cccc(C=NO)c1)N1CCCCCC1 | . | 1 | . | . | . | . | . | . | . | . | .
COc1ccc(C=NNc2nccnc2Cl)c(OC)c1 | . | 4 | . | . | . | . | . | . | . | . | .
COC(=O)c1sccc1NC(=O)Cc1ccc(OC)c(OC)c1 | -1 | -1 | 15 | 3 | -8 | 0 | . | . | . | . | .
CSC(=S)NN=C(C)c1ccc(Br)cc1 | . | 5 | . | . | . | . | . | . | . | . | .
Cc1ccc(-c2nc(-c3ccccc3)no2)c(Cl)c1 | 98* | 8 | -3 | 1 | 97* | 100* | 96* | 99* | 102* | 97* | 83*
Cc1cc(C)c2oc(-c3cccc(N)c3)nc2c1 | 34 | -102 | -446 | 0 | 7 | 21 | . | . | . | . | .
COc1ccc(-c2csc(NC(=O)c3ccccc3F)c2C(=O)O)cc1 | 68* | 4 | -43 | 2 | 60* | 18 | 14 | 73* | 90* | 75* | 76*
Nc1nc(N)c(N=Nc2ccccc2)c(=O)[nH]1 | . | 12 | 16 | -11 | . | . | . | . | . | . | .
COc1ccc(-n2sc3ccc(F)cc3c2=O)cc1 | 91* | 4 | 21 | 0 | 91* | 79* | 96* | 95* | 102* | 96* | 92*
CCOC(=O)C1=C(C)N=c2sc(=Cc3ccco3)c(=O)n2C1c1cccc(OC)c1 (centres undefined) | . | 1 | . | . | . | . | . | . | . | . | .
CCOC(=O)C(=CN=C(N)Nc1nc2ccccc2o1)C(=O)OCC | -7 | -104 | -219 | -1 | -1 | 6 | . | . | . | . | .
O=C(NC1CCCCC1)C(C1CC1)N1CCc2ccccc2C1 (centres undefined) | . | . | 30 | 0 | . | . | . | . | . | . | .
COc1cc(C=NN=C(C(=O)c2ccccc2)c2ccccc2)cc(OC)c1O | . | 5 | . | . | . | . | . | . | . | . | .
O=C(/C=C/c1c(F)cccc1Cl)Nc1cccnc1 | 87* | 0 | 14 | -3 | 83* | 90* | 28 | 85* | 98* | 87* | 44
O=C(O)c1cccc(NC(=O)c2cc(NC(=O)c3ccccc3)cc(NC(=O)c3ccccc3)c2)c1 | 90* | 3 | 0 | 2 | -2 | 10 | 15 | 8 | 0 | -5 | -5
C/C(=N\NC(=O)c1n[nH]c2c1CCC2)c1ccco1 | 69* | . | 9 | 1 | 55* | 60* | 12 | 68* | 91* | 91* | 65*
O=C(Nc1ccc2c(c1)OCCO2)Nc1ccc2c(c1)OCO2 | 71* | 1 | 4 | 1 | 53* | 72* | 65* | 64* | 86* | 72* | 9
CC(C)[C@@H](C(=O)N[C@@H](Cc1ccccc1)C(=O)O)N1C(=O)N2CCc3c([nH]c4ccccc34)[C@@]2(C)C1=O | -8 | -1 | 13 | 2 | -7 | 14 | . | . | . | . | .
Oc1ccc(C=NNc2ccc3ccccc3c2)c(O)c1 | . | -6 | . | . | . | . | . | . | . | . | .
COc1ccc(-c2nnc(SCC(=O)N3CCc4ccccc4C3)o2)cc1 | 13 | 8 | 12 | -1 | -11 | -5 | . | . | . | . | .
Cc1cc(C)nc(SCC(=O)NN=Cc2cccn2-c2cccc(C(F)(F)F)c2)n1 | . | 5 | . | . | . | . | . | . | . | . | .
SMILES | SENP6 inh | UCH37 DUB inh | SENP8 block-1 | SENP1 FRET inh | SENP8 block-2 | SENP7 block | SENP8 conf | SENP6 conf | SENP7 conf | Casp3 select | Luc interf
C=CCn1c(SCc2nc(N)nc(N3CCCCC3)n2)nnc1-c1ccco1 | 2 | -1 | 10 | 1 | 16 | 61* | -12 | -7 | -9 | 1 | 2
O=C(CCN1C(=O)S/C(=C\c2ccc(F)cc2)C1=O)Nc1ccc(C(=O)O)c(O)c1 | 82* | 8 | -7 | 4 | 75* | 60* | 85* | 80* | 81* | 44 | 79*
O=C(/C=C/Nc1cccc(F)c1)c1ccco1 | 82* | 2 | -265 | -77 | 52* | 73* | -10 | 72* | 94* | 85* | 78*
Cc1ccc(/C=N\NC(=O)c2csnn2)cc1 | 55* | . | 24 | -27 | 30 | 50* | 41 | 39 | 77* | 81* | 28
Cc1cc(=O)n2[nH]c(C)c(-c3ccccc3)c2n1 | -4 | 0 | -243 | 2 | -6 | -7 | . | . | . | . | .
N#Cc1c(SCc2ccc(Cl)cc2)sc(C(=O)c2ccccc2)c1N | 8 | . | -41 | -11 | 0 | -1 | . | . | . | . | .
CCCCOc1ncnc2c1[nH]c1ccc(OC)cc12 | 34 | -11 | . | . | 16 | 77* | 27 | 29 | 48 | 46 | 5
CCN(CC)CCN1C(=O)Cn2c(C)c(C)c3cccc1c32 | -14 | 4 | 20 | 4 | -8 | 58*! | -5 | 3 | 0 | 0 | 0
Nc1ccc(-c2nc3ccccc3o2)cc1 | 60* | -169 | -290 | 20 | 55* | 67* | 70* | 65* | 90* | 70* | 71*
O=C(O)c1ccc(C=Nn2c(C3CCCCC3)n[nH]c2=S)cc1 | . | 2 | . | . | . | . | . | . | . | . | .
Cc1cc(Cl)ccc1OCC(=O)NN=C1CC2C=CCC12 (centres undefined) | . | 4 | . | . | . | . | . | . | . | . | .
COc1cccc(/C=C/c2ccc3cccc(O)c3n2)c1 | 93* | 7 | -60 | 4 | 89* | 92* | 92* | 95* | 102* | 90* | 66*
N#CC1(NC(=O)COC(=O)c2ccccc2[N+](=O)[O-])CCCCC1 | -4 | 3 | 3 | 2 | 0 | -2 | . | . | . | . | .
COc1ccc(OC)c(C(=O)c2ccc(C(=O)Nc3ccc4ccccc4c3)cc2)c1 | -5 | -8 | 20 | 4 | -1 | 5 | . | . | . | . | .
Oc1ccccc1/C=N/Nc1nc2ccccc2o1 | 83* | . | -26 | -14 | 69* | 79* | 28 | 62* | 92* | 66* | 31
COc1cc(OC)c2cc(C(=O)NN=Cc3cccc(OC)c3O)[nH]c2c1 | . | -4 | . | . | . | . | . | . | . | . | .
